Published values of several laboratories.
Each line is one published result; the experiments were not run side by side.

| Structure (SMILES) | species | sample | route | dose | notes | half-life |
| --- | --- | --- | --- | --- | --- | --- |
| CCn1c(=O)c(-c2cc(NC(=O)Nc3ccccc3)c(F)cc2Br)cc2cnc(NC)cc21 | beagle dog | plasma | oral | 5 mg/kg | single dose | 6.96 h |
| Cc1cnc(N2CC3(CCOCC3)C2)c(C(=O)Nc2ccc(C(=O)N3CCc4cc(C(=O)Nc5c(C)cccc5F)sc4-c4ccccc43)cc2)c1 | dog | plasma | intravenous | 0.1 mg/kg | single dose | 2.4 h |
| O=C(NCCN1CCCC1)c1cc(-c2ccc(CN3CCOCC3)cc2)nc2ccc(F)cc12 | male beagle dog | blood | intravenous | 1 mg/kg |  | 13 h |
| Cc1nnc2sc(C(=O)NCc3ccc(-c4cccnc4F)cc3)c(N)c2c1C | dog | plasma | intravenous |  |  | 1 h |
| Oc1c(-n2ccnn2)cnn1-c1cc(N2CCOCC2)ncn1 | female dog | plasma | intravenous | 3 mg/kg |  | 2.7 h |
| COc1cc2c3c(n(CCCN4CCOCC4)c(=O)c2cc1OC)-c1cc2c(cc1C3=O)OCO2 | female beagle dog | plasma | intravenous | 100 mg/m² | infusion | 14 h |
| C=CC(=O)Nc1cc(Nc2nccc(Nc3cc(Cl)c(F)cc3C(C)(C)O)n2)c(OC)cc1N1CC[C@@H](N(C)C)C1 | beagle dog | plasma | intravenous | 1 mg/kg |  | 13.9 h |
| CC[C@@H]1CN(C(=O)NCC(F)(F)F)C[C@@H]1c1cnc2cnc3[nH]ccc3n12 | beagle dog | plasma | oral | 1 mg/kg | single dose | 11.6 h |
